The values below come from ChEMBL document CHEMBL3769384, “Discovery of Tetrahydropyrazolopyridine as Sphingosine 1-Phosphate Receptor 3 (S1P3)-Sparing S1P1 Agonists Active at Low Oral Doses” (J Med Chem, 2016).

Series [1] deals with T1, Sphingosine 1-phosphate receptor 4 (Homo sapiens, UniProt O95977).
T1 sequence (O95977 whole entry): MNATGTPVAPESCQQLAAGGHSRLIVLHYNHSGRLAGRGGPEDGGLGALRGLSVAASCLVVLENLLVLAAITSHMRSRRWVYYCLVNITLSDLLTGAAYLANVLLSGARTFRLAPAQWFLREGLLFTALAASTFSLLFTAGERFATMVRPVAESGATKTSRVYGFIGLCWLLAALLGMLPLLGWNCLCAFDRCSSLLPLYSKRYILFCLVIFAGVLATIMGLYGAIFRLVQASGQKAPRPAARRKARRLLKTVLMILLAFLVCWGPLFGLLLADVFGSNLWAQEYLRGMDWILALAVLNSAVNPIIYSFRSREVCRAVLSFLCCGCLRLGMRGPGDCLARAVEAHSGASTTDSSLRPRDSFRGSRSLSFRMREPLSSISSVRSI
Kind of series: Agonist activity at human S1P4 receptor expressed in CHO-K1 cells by aequorin calcium accumulation assay. Format: functional, cell-based. In a few lines: (§1)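 CHO-K1 aequorin lines revived in DMEM F12 with 10% charcoal-stripped FBS, recovered 30 min at 37°C, then loaded 18-24 h at room temperature in the dark with 5 µM coelenterazine at 2.5x10^6 cells/mL. Cells were added at 1x10^5/well to compound, and flash luminescence was recorded immediately.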

A short description of series [2]: Lipophilicity, log D of the compound at pH 10.5 by chromatography. Format: physicochemical. The following applies: buffer.
A short description of series [3]: Intrinsic clearance in cynomolgus monkey hepatocytes at 0.5 uM after 2 hrs by LC-MS/MS analysis. It is filed as ADME, cell-based, Macaca fascicularis, Hepatocyte.
The nature of series [4]: Lipophilicity, log D of the compound at pH 7.4 by chromatography. Format: physicochemical. The following applies: buffer.
Series [5] has as its target Sphingosine 1-phosphate receptor 2 (Homo sapiens, UniProt O95136). Description: Agonist activity at human S1P2 receptor expressed in Saccharomyces cerevisiae after 24 hrs by reporter gene assay. The method in brief:
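S. cerevisiae with integrated S1P2 under the GPD promoter, seeded at 0.02 OD600 in histidine-free minimal medium with 5 mM 3-aminotriazole and 100 µM fluorescein-di-(β-D-glucopyranoside). Agonist-driven growth was read as fluorescein fluorescence (ex 485/em 535 nm) after 24 h at 30°C.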

Series [6] addresses Sphingosine 1-phosphate receptor 5 (Homo sapiens, UniProt Q9H228). Kind of series: Agonist activity at human S1P5 receptor expressed in CHO-K1 cells by aequorin calcium accumulation assay. Format: functional, cell-based. The method in brief: as §1
Series [7] deals with Hepatocyte. Description: Intrinsic clearance in human hepatocytes at 0.5 uM after 2 hrs by LC-MS/MS analysis. Format: ADME, cell-based. In a few lines:
(§2)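 Compound at 0.5 µM incubated with pooled cryopreserved hepatocytes (0.7 million cells/mL) in Williams Medium E at 37°C under CO2/O2. Supernatants analysed by LC-MS/MS. CLi was derived from a first-order rate constant, scaled with 1.2x10^8 cells/g liver (human, rat, mouse) or 2.4x10^8 cells/g liver (dog).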

Series [8] relates to Hepatocyte. Kind of series: Intrinsic clearance in Sprague-Dawley rat hepatocytes at 0.5 uM after 2 hrs by LC-MS/MS analysis. It is filed as ADME, cell-based. In a few lines: as §2
Series [9] concerns the target Sphingosine 1-phosphate receptor 3 (Homo sapiens, UniProt Q99500). Kind of series: Agonist activity at human S1P3 receptor expressed in RBL cells by [35S]GTP-gammaS accumulation assay. It is filed as cell-based. In a few lines: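 Sucrose-gradient-purified RBL S1P3 membranes (0.44 µg/well) precoupled 30 min on ice to WGA SPA beads with 2 µg/well saponin in HEPES/MgCl2/NaCl buffer pH 7.4. 5 µM GDP final and 0.3 nM [35S]GTPγS final added, then dispensed onto compound in DMSO. Read by scintillation proximity after 3 h at room temperature.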

A short description of series [10]: Lipophilicity, log D of the compound at pH 2 by chromatography. The following applies: buffer. It is filed as physicochemical.

Sequence of Sphingosine 1-phosphate receptor 3 (Q99500 whole entry): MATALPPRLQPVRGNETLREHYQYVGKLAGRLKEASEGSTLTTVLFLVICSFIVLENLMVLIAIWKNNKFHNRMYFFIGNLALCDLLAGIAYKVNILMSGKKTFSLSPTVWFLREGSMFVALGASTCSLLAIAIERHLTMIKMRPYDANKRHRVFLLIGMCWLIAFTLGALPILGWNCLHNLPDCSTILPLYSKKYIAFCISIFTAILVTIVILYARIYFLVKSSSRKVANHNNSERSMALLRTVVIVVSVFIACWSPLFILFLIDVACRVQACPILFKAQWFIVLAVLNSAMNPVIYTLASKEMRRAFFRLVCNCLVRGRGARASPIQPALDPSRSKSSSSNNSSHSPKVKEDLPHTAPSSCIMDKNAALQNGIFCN
Sequence of Sphingosine 1-phosphate receptor 5 (Q9H228 whole entry): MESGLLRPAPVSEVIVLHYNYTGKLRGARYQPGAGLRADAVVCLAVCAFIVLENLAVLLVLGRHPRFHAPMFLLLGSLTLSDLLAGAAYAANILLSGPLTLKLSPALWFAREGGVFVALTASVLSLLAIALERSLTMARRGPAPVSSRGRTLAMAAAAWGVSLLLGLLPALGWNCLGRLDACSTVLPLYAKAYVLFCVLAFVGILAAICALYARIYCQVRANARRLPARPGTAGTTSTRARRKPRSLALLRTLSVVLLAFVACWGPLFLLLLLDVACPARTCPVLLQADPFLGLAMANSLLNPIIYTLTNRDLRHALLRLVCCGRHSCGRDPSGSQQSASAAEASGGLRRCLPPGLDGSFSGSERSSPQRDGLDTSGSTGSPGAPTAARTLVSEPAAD
Sequence of Sphingosine 1-phosphate receptor 2 (O95136 whole entry): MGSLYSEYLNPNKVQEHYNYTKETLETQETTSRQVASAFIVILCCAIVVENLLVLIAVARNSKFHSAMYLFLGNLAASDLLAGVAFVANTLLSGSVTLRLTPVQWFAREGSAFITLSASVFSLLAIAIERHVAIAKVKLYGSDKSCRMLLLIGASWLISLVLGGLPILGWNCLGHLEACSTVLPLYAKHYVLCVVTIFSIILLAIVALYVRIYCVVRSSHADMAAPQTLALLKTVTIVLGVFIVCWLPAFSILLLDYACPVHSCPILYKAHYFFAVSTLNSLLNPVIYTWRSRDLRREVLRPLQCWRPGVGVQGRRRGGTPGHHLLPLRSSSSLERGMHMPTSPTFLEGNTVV

In the case of `Cc1c2c(nn1-c1nnc(-c3ccc(OC(C)C)c(Cl)c3)s1)CCN(CCC(=O)O)C2`, the concentration giving a half-maximal response (EC50) is above 39.8 µM in [1], above 31.6 µM in [5], 0.0166 µM in [6] and above 31.6 µM in series [9]. Also, the results for the chromatographic logD in series [2], in [4] and in series [10] were 1.53, 3.73 and 1.03, respectively. Besides, the CLH in series [3] worked out at 4.2 mL/min/g; in series [7] it was 1.8 mL/min/g; in series [8], 3.2 mL/min/g.
